PAX8 reporter: inhibitors of PAX8-driven TPO luciferase reporter, primary screen, RMG-I cells, single concentration; SteadyGlo, 24 h; inhibition, % at 12.6 µM; 360,000 tested, 1.2% active; AID 652154, 2013;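 active = mean replicate inhibition at least 60% with every replicate also reaching 60%; inconclusive = only one of the two criteria is met; inactive = mean below 60% and not all replicates reaching 60%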;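 note: luciferase light reporting Pax8 driven TPO promoter activity; plate controls were median of neutral control wells for no effect and mitoxantrone controls for full effect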
PGC1a acetyl inh: inhibitors of PGC1a acetylation signal, primary screen, cell-based, U2OS, AlphaScreen, inhibitor mode. inhibition, % at 15.6 µM. 350,000 tested, 0.17% active. AlphaScreen anti-acetyl-lysine; with virally co-expressed GCN5 acetyltransferase;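 active = every replicate shows inhibition of at least 40%; inconclusive = mean inhibition at least 40% but some replicate below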;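 note: 0% = neutral control wells and 100% = positive control wells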
EWS-Fli block: EWS/Fli-driven NR0B1 reporter inhibitors, primary screen, A673 cells, NR0B1 luciferase, luminescence, MLPCN library. viability-normalised. inhibition, % at 12.6 µM. 350,000 tested, 0.67% active. AID 651661, 2012;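 active = mean inhibition of at least 50% after viability correction, with every replicate also passing that limit; inconclusive = mean reaches 50% but only one of two replicates passes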;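 note: firefly luciferase signal divided by Alamar Blue viability fluorescence both relative to DMSO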
FN deposition inh: inhibitors of fibronectin matrix deposition, primary screen, AH1F cells, Alexa488-fibronectin fluorescence, plate reader; AH1F fibroblasts, overnight; inhibition, % at 12.6 µM; 350,000 tested, 0.086% active;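 active = mean inhibition across replicates of 30% or more, regardless of how many single replicates reach that level; inconclusive = mean under 30% yet at least half of replicates reach 30%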;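 note: positive control wells lacked labelled fibronectin entirely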
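test system = AH1F fibroblasts assembling fluorescent fibronectin matrix | quantity = 10000 AH1F cells per well | buffer or medium = DMEM plus 2% serum, read in PBS | doses = single dose, pinned | incubation = 1 h cell attachment, overnight exposure to compound and label | detection = fluorescence at 485 nm excitation, 525 nm emission | read-out basis = inhibition from reduced deposited-fibronectin fluorescence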
FGF22 binding: binders of human FGF22 protein, primary screen, FGF22 synaptogenesis inhibitor project, biophysical, thermal shift, single point | Fibroblast growth factor 22 (Homo sapiens), Q9HCT0 | recombinant FGF22 thermal shift, SYPRO orange fluorescence; percent of sucrose octasulfate shift, DMSO zero | activity (Tm shift, normalised), % at 9.99 µM | 340,000 tested, 1.5% active | AID 651658, 2012;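 active = mean Tm shift, scaled 0 neutral to 100 positive control, at about 1.3% or above, every replicate too, limit read from the data; inconclusive = no clear call, values can overlap the other calls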
Target sequence (Q9HCT0 whole entry, looked up): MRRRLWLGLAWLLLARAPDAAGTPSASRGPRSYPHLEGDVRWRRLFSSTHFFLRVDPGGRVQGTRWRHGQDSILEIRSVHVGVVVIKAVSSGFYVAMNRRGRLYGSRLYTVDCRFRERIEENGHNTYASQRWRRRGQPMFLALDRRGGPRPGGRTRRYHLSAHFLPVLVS
HIV Env fusion: inhibitors of HIV-1 Env-driven cell-cell fusion, primary screen, HeLa-JRFL effector, CEM21 target cells, luciferase; 360,000 tested, 1.1% active; inhibition, % at 12.3 µM; AID 651610, 2012;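 active = mean replicate inhibition score of at least 50 and every replicate individually at or above 50; inconclusive = only one of the two criteria met; inactive = mean below 50 and not all replicates reaching 50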;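 note: 0% = plate neutral controls and 100% = maraviroc near 300 nM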
Active calls of the source: *; u = inconclusive; x = no result given; ! = not confirmed by another sample; [ ] = dose if it differs, or a comment. Only some compounds are listed: those with a hit (about 3.1% of all), similar ones and a draw of the others.

SMILES | PAX8 reporter | PGC1a acetyl inh | EWS-Fli block | FN deposition inh | FGF22 binding | HIV Env fusion
Cc1ccc(N2C(=O)CC(c3ccsc3)C3=C2CC(C)(C)CC3=O)cc1 (stereo unspecified) | -13 | -15 | x | -1 | x | 107*
Cc1cc(SCCC(=O)O)nc2ccccc12 | x | 14 | x | x | x | x
Clc1ccc(-n2ncc3c(N4CCCCCC4)ncnc32)cc1 | -7 | -8 | 80* | 5 | 0 | -65
Cc1cccc(N(C)S(=O)(=O)c2ccc(-c3cc(C)no3)s2)c1 | 38 | -18 | 54* | -12 | 0 | -384
O=C1[C@H]2[C@@H](C3CC3)N3C(=O)CN(CC4CC4)C(=O)[C@@]3(Cc3ccccc3)[C@H]2C(=O)N1c1ccccc1 | -10 | x | -5 | 4 | 0 | 70*
Cc1ccc(OCc2nnc(SCc3ccc(C#N)cc3)n2-c2ccc(C)cc2)cc1 | x | -8 | x | x | x | 65*
C=CCN1Cc2ccccc2[C@H]2OC(c3ccc(OCCCO)cc3)=N[C@@]2(CC=C)C1=O | 24 | x | 11 | x | 0 | 9[16.7 µM]
C[C@@H]1CCCCO[C@H](CN(C)C(=O)Nc2ccc(F)cc2)[C@H](C)CN([C@H](C)CO)C(=O)c2cc(NC(=O)Nc3ccc(F)cc3)ccc2O1 | -22 | 1 | 6 | -1 | 0 | 3[16.7 µM]
C[C@@H]1CCCCO[C@H](CN(C)S(=O)(=O)c2ccc(F)cc2)[C@H](C)CN([C@@H](C)CO)C(=O)c2cc(N(C)C)ccc2O1 | 46 | -1 | -1 | 15 | -2 | 12[16.7 µM]
COc1ccccc1N1N=C(c2ccc([N+](=O)[O-])cc2)CC1c1ccccc1 (stereo unspecified) | 3 | x | 5 | 1 | 2.7* | 22
CCOC(=O)c1nc(Nc2ccc(N3CCOCC3)cc2)c2ccccc2n1 | 16 | 2 | -11 | 4 | 0 | -5
CC(C)CC#Cc1ccc2c(c1)O[C@H](CN(C)S(=O)(=O)c1ccc(F)cc1)[C@H](C)CN([C@@H](C)CO)S2(=O)=O | 98* | 6 | 29 | 0 | 0 | 61*[16.7 µM]
CC1CCC(C(C)C)C(OC(=O)C[n+]2cc(-c3ccc(Cl)cc3)n3c2CCCCC3)C1 (stereo unspecified) | 102* | -47 | 49 | x | 0 | 60*
C[C@H]1CN([C@@H](C)CO)C(=O)c2cc(NC(=O)C3CC3)ccc2O[C@@H]1CN(C)S(=O)(=O)c1ccc(F)cc1 | 3 | -14 | -2 | x | 0 | -1[16.7 µM]
CN(C)C(=O)[C@@H]1[C@@H](CO)[C@@H]2Cn3c(cccc3=O)[C@H]1N2CC1CCCC1 | -3 | -3 | x | x | x | x
S=C1NCN(Cc2ccco2)CN1CCc1ccccc1 | 7 | 17 | -7 | -9 | 0 | 14
O=P(CCCCCCCCCP(=O)(c1ccccc1)c1ccccc1)(c1ccccc1)c1ccccc1 | 80* | 78* | x | 9 | x | -232
CCc1ccc(OCCNC(=O)c2ccccc2SCc2ccc(F)cc2)cc1 | x | -4 | x | 19 | x | 58*
CCCCCN(C(=O)CCc1cn(CCCCC)c2ccccc12)c1ccc(Oc2cccnc2)cc1 | -2 | x | 15 | 14 | 0 | 58*
CCCCCOc1ccc(Br)cc1/C(C)=N/NC1=NCCN1 | 81* | 7 | x | -1 | x | -48
Cc1noc(C)c1S(=O)(=O)Nc1ccc2c(c1)C(=O)N([C@@H](C)CO)C[C@@H](C)[C@@H](CN(C)Cc1ccc(C(F)(F)F)cc1)OCCCC[C@H](C)O2 | 68* | 1 | x | x | 0 | -1[16.7 µM]
CO[C@@H]1CC[C@H]2CCN(C)C(=O)[C@H](C)N(C)C(=O)c3cc(C#N)ccc3OC[C@H]1O2 | -4 | x | -2 | -2 | 0 | 31[16.7 µM]
CC(=O)Nc1ccc(C2=NNC(=NCC3CCCO3)SC2)cc1 (stereo unspecified) | x | 5 | -6 | 2 | 0 | -37
COc1ccc(S(=O)(=O)N(C)C[C@@H]2Oc3ccc(NC(=O)Nc4ccc5c(c4)OCO5)cc3C(=O)N([C@@H](C)CO)C[C@@H]2C)cc1 | x | -4 | -6 | -5 | 0 | 32[16.7 µM]
CCNC(=O)C[C@H]1CC[C@@H]2[C@@H](COc3ccc(NC(=O)Cc4cccs4)cc3C(=O)N2C)O1 | -5 | -7 | 2 | -4 | 0 | 65*[16.7 µM]
SMILES | PAX8 reporter | PGC1a acetyl inh | EWS-Fli block | FN deposition inh | FGF22 binding | HIV Env fusion
Cc1ccc(S(=O)(=O)NC(C)(C)CSc2nnc(Nc3ccccc3)s2)cc1 | x | -25 | x | 0 | x | 58*
Cc1ccc(S(=O)(=O)N(C)C[C@@H]2Oc3c(NC(=O)Nc4ccc(F)cc4)cccc3C(=O)N([C@H](C)CO)C[C@@H]2C)cc1 | 15 | -15 | -5 | x | 0 | 0[16.7 µM]
CNC[C@@H]1Oc2ccc(N)cc2C(=O)N([C@H](C)CO)C[C@H]1C | 23 | -3 | 6 | -14 | 0 | -4[16.7 µM]
COc1ccc(-c2cn(CC[C@@H]3CC[C@H](NC(=O)NC(C)C)[C@H](CO)O3)nn2)cc1 | -5 | -21 | 2 | -8 | 0 | -4[16.7 µM]
CCC(=O)N1C[C@@H]2[C@H](c3ccccc31)[C@H](CO)N2C(=O)Nc1ccccc1F | 7 | -1 | -8 | x | 0 | x
C[C@H](CO)N1C[C@H](C)[C@H](CN(C)Cc2ccc3c(c2)OCO3)Oc2ccc(NC(=O)C3CCCCC3)cc2CC1=O | x | -8 | -2 | x | 0 | -36[16.7 µM]
COCC#Cc1cnc2c(c1)C(=O)N([C@H](C)CO)C[C@@H](C)[C@H](CN(C)C(=O)c1cccc(F)c1)O2 | 10 | 0 | -12 | -8 | 0 | 6[16.7 µM]
O=C(CSc1nc2ccc(Cl)cc2[nH]1)c1c[nH]c2ccccc12 | 22 | 16 | 0 | -5 | 1 | -2
Cc1cccc(-c2ccc(C3[C@@H]4CN(C(=O)Nc5ccc(F)cc5)C[C@H]3N4)cc2)c1 (stereo partly specified) | 95*! | 0 | -6 | -3 | x | x
CCOC(=O)C(c1ccccc1)C(Nc1cc(C(F)(F)F)cc(C(F)(F)F)c1)c1ccccn1 (stereo unspecified) | -2 | 3 | -3 | -8 | 0 | 67*
Cc1c(-n2c(SCC(=O)NC(C)C(C)C)nc3ccccc3c2=O)c(=O)n(-c2ccccc2)n1C (stereo unspecified) | 11 | x | 8 | -5 | 43* | 3
CCOCCCN1CN(Cc2ccco2)CNC1=S | 3 | -7 | -9 | -7 | 43* | -6
O=c1c(Cl)c(N2CCCCC2)cnn1-c1nc2ccccc2[nH]1 | x | 4 | x | 11 | x | -39
